According to ChEMBL document CHEMBL1166017, “Alpneumines A-H, new anti-melanogenic indole alkaloids from Alstonia pneumatophora” (Bioorg Med Chem, 2010):
The source made the active and inactive calls. The calls are words filed in the database; no cut-off is given here.

What was measured:
Tyrosinase = biological target: T1, Tyrosinase (Agaricus bisporus, UniProt O42713); assay: Inhibition of mushroom tyrosinase
T1 sequence (O42713 whole entry): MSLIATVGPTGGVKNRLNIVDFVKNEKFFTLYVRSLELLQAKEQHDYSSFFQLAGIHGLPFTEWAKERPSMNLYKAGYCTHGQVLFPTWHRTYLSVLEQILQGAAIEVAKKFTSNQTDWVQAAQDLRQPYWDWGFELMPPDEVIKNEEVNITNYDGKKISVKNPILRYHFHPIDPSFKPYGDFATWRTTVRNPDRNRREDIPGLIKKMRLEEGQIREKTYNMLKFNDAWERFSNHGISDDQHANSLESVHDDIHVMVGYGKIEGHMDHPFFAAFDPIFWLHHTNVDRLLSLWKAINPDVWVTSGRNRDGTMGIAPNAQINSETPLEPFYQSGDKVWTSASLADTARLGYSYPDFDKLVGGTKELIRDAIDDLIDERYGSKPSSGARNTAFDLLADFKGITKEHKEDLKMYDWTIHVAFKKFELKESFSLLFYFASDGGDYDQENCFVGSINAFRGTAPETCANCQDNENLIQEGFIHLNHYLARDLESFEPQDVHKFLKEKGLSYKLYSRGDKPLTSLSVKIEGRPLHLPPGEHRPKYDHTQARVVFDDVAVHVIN

B16 [1] = assay: Antimelanogenic activity in mouse B16 cells assessed as decrease in intracellular melanin level after 4 days; type: functional, cell-based; conditions: B16, 96 h
Method in brief: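 B16 cells in DMEM with 10% FBS and penicillin/streptomycin, seeded at 5000 cells/well and preincubated 24 h at 37 °C in 5% CO2. Cultured with IBMX (100 µM) with or without sample at 6.3–100 µM for 48 h, then in fresh medium under the same conditions for a further 48 h. Cells dissolved in 1 N NaOH at 90 °C for 1 h. Relative melanin read at 400 nm. Arbutin was the positive control.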

B16 [2] = assay: Inhibition of tyrosinase expression in mouse B16 cells after 1 hr by Western blotting; type: functional, cell-based
Method in brief: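 B16 cells were treated with sample at 50 and 75 µM plus 0.1 mM IBMX, then lysed. Lysates were run on 7.5% SDS–PAGE and transferred to PVDF, which was blocked 1 h in 5% skim milk. Anti-tyrosinase (1:2000) was applied overnight and anti-β-actin (1:2000) for 1 h, followed by HRP-conjugated secondary IgG.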

B16 [3] = assay: Antimelanogenic activity in mouse B16 cells assessed as decrease in intracellular melanin level at IC50 after 4 days; type: functional; design: scale not given: the % may be the effect or the level left
B16 [4] = assay: Cytotoxicity against mouse B16 cells assessed as cell viability after 4 days by MTT assay; type: cell-based; conditions: b16, 96 h
Method in brief: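 B16 cells were cultured as for the melanin assay: IBMX 100 µM and sample at 6.3–100 µM for 4 days. MTT (5 mg/mL solution) was added for 2 h, and the formazan was dissolved in DMSO. Absorbance was read at 550 and 700 nm. Viability was taken from the absorbance difference between samples and controls, in triplicate.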

Compound | IC50 (B16 [1]) [µM] | IC50 (Tyrosinase) [µM] | Activity (B16 [3]) [%] | other results
COC(=O)C1=C2Nc3c(O)cccc3[C@]23CC[N+]2([O-])C[C@H](C(C)=O)[C@H]1C[C@H]32 (some centres not stated) [ALPNEUMINE A] |  | > 100 |  | 
COC(=O)C1=C2Nc3c(O)cccc3[C@]23CCN2C[C@H](C(C)=O)[C@H]1C[C@@H]23 [ALPNEUMINE B] |  | > 100 |  | 
COC(=O)C1=C2Nc3ccccc3[C@]23CC[N+]2([O-])C[C@H](C(C)=O)[C@H]1C[C@H]32 (some centres not stated) [ALPNEUMINE C] |  | > 100 |  | 
COC(=O)C1=C2Nc3c(O)cccc3[C@]23CCN2C[C@@H](C(C)=O)[C@H]1C[C@@H]23 [ALPNEUMINE D] |  | > 100 |  | 
COC(=O)C1=C2Nc3ccccc3[C@]23CCN2C[C@@H](C(C)=O)[C@H]1C[C@@H]23 [ALPNEUMINE E] | 71.4 | > 100 |  | 
COC(=O)[C@@]12CO[C@@]3(O)[C@H]1CCN1CC[C@H]3[C@@H]1c1c2[nH]c2ccccc12 [ALPNEUMINE F] |  | > 100 |  | 
COC(=O)[C@@]12COCC[C@H]3[C@@H]1CC[N@+](C)([O-])[C@H]3c1c2[nH]c2ccccc12 [ALPNEUMINE H] |  | > 100 |  | 

Second part, led by results:

IC50 (B16 [1]) [µM] | Compound | IC50 (Tyrosinase) [µM] | Activity (B16 [3]) [%] | other results
58.3 | CC[C@]12CCC[N+]3([O-])CCc4c(n(c5ccccc45)[C@@](O)(C(=O)OC)C1)[C@H]23 (some centres not stated) [ALPNEUMINE G] | > 100 | <50 | Activity (B16 [2]): Active; Activity (B16 [4]): Dose-dependent effect
49.8 | CC[C@@]12C=C(C(=O)OC)n3c4c(c5ccccc53)CCN(CCC1)[C@H]42 [APOVINCAMINE] |  | <50 | 
68.9 | CC[C@]12CCCN3CCc4c(n(c5ccccc45)[C@@](O)(C(=O)OC)C1)[C@@H]32 [VINCAMINE] |  | <50 | 
